Source: ChEMBL document CHEMBL3608232, “Exploring the Existing Drug Space for Novel pTyr Mimetic and SHP2 Inhibitors” (ACS Med Chem Lett, 2015)
Each block holds one compound with its values, some of them ahead of it. Calls of active or inactive are those of the source. The rule behind the calls is not given here.

Columns and labels:
[1] = target: T1, Tyrosine-protein phosphatase non-receptor type 11 (Homo sapiens) (UniProt Q06124); test: Inhibition of phosphatase activity of SHP2 (unknown origin) using pNPP as a substrate at 50 uM after 10 mins by spectrophotometer analysis
T1 sequence (whole entry): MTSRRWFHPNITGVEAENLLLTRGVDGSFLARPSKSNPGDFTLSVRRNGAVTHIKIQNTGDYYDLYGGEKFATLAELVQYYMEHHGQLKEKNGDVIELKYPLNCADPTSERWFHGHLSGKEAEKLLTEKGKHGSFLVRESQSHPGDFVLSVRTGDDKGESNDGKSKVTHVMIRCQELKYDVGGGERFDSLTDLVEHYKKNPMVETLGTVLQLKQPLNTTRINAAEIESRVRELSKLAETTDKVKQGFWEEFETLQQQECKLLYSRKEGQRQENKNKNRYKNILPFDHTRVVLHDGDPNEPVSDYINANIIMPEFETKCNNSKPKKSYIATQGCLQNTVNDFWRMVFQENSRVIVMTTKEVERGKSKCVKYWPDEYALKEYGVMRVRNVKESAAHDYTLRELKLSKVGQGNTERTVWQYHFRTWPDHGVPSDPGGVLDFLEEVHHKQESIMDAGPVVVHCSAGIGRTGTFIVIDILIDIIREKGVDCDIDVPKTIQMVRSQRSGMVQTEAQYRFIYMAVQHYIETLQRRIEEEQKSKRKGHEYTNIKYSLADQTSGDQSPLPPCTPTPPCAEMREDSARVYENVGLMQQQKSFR

NCI-H1975 [2] = test: Cytotoxicity against human NCI-H1975 cells by MTT assay; assay type: functional, cell-based
MDA-MB-231 [3] = test: Cytotoxicity against human MDA-MB-231 cells by MTT assay; assay type: functional, cell-based
[4] = target: T1, Tyrosine-protein phosphatase non-receptor type 11 (Homo sapiens); test: Inhibition of SHP2 in human NCI-H1975 cells assessed as reduction of EGF-induced ERK1/2 activation at 40 uM after 60 mins relative to control; assay type: cell-based
How it was run: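 H1975 cells were stimulated with EGF and ERK1/2 and paxillin phosphorylation was assessed by immunoblot. Band intensities were quantified, and pERK1/2/total ERK1/2 or pPaxillin(Y118)/total paxillin ratios were normalized to the reference. Blots are representative of at least two independent experiments, with quantified values given as mean ± SD.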

MDA-MB-231 [5] = test: Cytotoxicity against human MDA-MB-231 cells at 20 to 40 uM by MTT assay; assay type: functional, cell-based
NCI-H1975 [6] = test: Cytotoxicity against human NCI-H1975 cells at 20 to 40 uM by MTT assay; assay type: functional, cell-based
[7] = target: T1, Tyrosine-protein phosphatase non-receptor type 11 (Homo sapiens); test: Inhibition of SHP2 in human NCI-H1975 cells assessed as increase in EGF-induced paxillin phosphorylation at Y118 at 40 uM after 60 mins relative to control

inhibition [1]: inactive
SMILES: O=C(O)C(=O)NCc1ccc(NC(=O)C(c2ccccc2)S(=O)(=O)O)cc1 (stereo not drawn)

SMILES: CC(C)c1ccc(NC(=O)C(=O)Nc2ccc(NC(=O)C(c3ccccc3)S(=O)(=O)O)cc2)cc1 (stereo not drawn)
Activity (NCI-H1975 [2]): Dose-dependent effect
Activity (MDA-MB-231 [3]): Dose-dependent effect

inhibition [1]: inactive
SMILES: O=C(O)C(=O)Nc1ccc(NC(=O)C(c2ccccc2)S(=O)(=O)O)cc1 (stereo not drawn)

fold change (FC) [4]: 1
fold change (FC) [7]: 1.1
SMILES: O=C(Nc1ccccc1)C(=O)Nc1ccc(NC(=O)C(c2ccccc2)S(=O)(=O)O)cc1 (stereo not drawn)
Activity (MDA-MB-231 [5]): inactive
Activity (NCI-H1975 [6]): inactive
